Experimental data reported in PubChem BioAssay.
Active and inactive are the calls of the source.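 How the source made its calls, unless noted: active means viability at or under a set limit in both replicates, limit being median viability minus 3 SD (cut at about 48% in these data, passing the limit was not always enough); inconclusive means at or under the limit in just one replicate; inactive means at or above the limit in both replicates.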

Assays:
[1] = reduced viability of SK-BR-3 breast cancer cells – cell-based, 24 h, human, pilot screen (AID 572;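 active means viability at or below 10% of carrier control in both of two separate runs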;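 further: compound exposure lasted between 18 and 24 h rather than exactly 24 h; 100% = carrier-treated control wells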); settings: SK-BR-3 viability, CellTiter-Glo luminescence, at 10 µM, stronger effect = lower value
[2] = HUVEC growth inhibition – cell-based, human, primary screen (AID 575;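 active means viability at or below 30% in both replicate assays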;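 further: 100% = median of untreated cell wells with 0.1% DMSO on each plate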); settings: HUVEC proliferation, CellTiter-Glo luminescence, 72 h; at 10 µM; stronger effect = lower value
Method in brief: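 Assay system: Primary human umbilical vein endothelial cells | Quantity: 1250 cells per well | Medium: Supplemented EBM, 2% fetal bovine serum | Detection: CellTiter-Glo luminescence measuring cellular ATP | Read-out: % viability vs DMSO wells | Plate: Collagen-coated 384-well format | Times: 72 h exposure, 37 °C, 5% CO2, 30 min RT equilibration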

[3] = H69AR cell proliferation blockers – human, duplicate replicates, primary screen (AID 580); settings: H69AR lung tumor cells viability, ATP luminescence, 72 h; at 10 µM; stronger effect = lower value;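 further: 100% = mean luminescence of untreated wells and 0% = no signal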
[4] = MRP1 drug-resistance reversers in H69AR cells – cell-based, doxorubicin co-treatment, pilot screen (AID 601;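 active means viability loss from added drug above about 55%, and viability with drug at most 40%, in both replicates, limit read from the data, passing the limit was not always enough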); settings: CellTiter-Glo, 72 h, at 10 µM; for differential viability (reversal): stronger effect = higher value
[5] = yeast transport mutant growth inhibition pilot in 384-well plates, post-Golgi transport modulator project (AID 636; in the data active means inhibition above about 31%); settings: absorbance 615 nm, about 18 h, stronger effect = higher value
[6] = growth suppression of yeast trafficking mutant, preliminary HTS, modulators of trafficking downstream of Golgi apparatus project, 1536-format plate, OD 615 nm (AID 637; in the data active means inhibition above about 30%); settings: yeast transport mutant growth, absorbance 615 nm, 18 h; stronger effect = higher value
[7] = H69AR cells + 2 uM doxorubicin, measured here: viability with 2 uM doxorubicin, stronger effect = lower value
[8] = H69AR cells, compound alone cytotoxicity

Row | Compound | viability [1] | viability [2] | viability [3] | differential viability (reversal) ([4]; H69AR cells + 2 uM doxorubicin) | viability [4, 7] [%] | viability [4, 8] [%] | inhibition [5] | inhibition [6]
1 | c1ccc(-c2cc(N3CCCCC3)ncn2)cc1 | 105% (inactive) | 101% (inactive) | 99.7% (inactive) | 9.16% (inactive) | 90.6 | 99.7 | -7.26% (inactive) | -0.32% (inactive)
2 | COc1ccc(OC)c(Nc2nc(-c3cccs3)cs2)c1 | 82% (inactive) | 60.7% (inactive) | 76.5% (inactive) | -7.61% (inactive) | 84.1 | 76.5 | -6.71% (inactive) | 0.36% (inactive)
3 | COc1ccc(OC)c(S(=O)(=O)N2CCC(C(=O)NCc3ccccc3OC)CC2)c1 | 101% (inactive) | 97.5% (inactive) | 103% (inactive) | -0.525% (inactive) | 103 | 103 | 0.55% (inactive) | -4.03% (inactive)
4 | CC(C)n1c(NCc2c[nH]c3ccccc23)nc2ccccc21 | 91% (inactive) | 79.6% (inactive) | 74.8% (inactive) | -3.61% (inactive) | 78.4 | 74.8 | -9.45% (inactive) | -5.16% (inactive)
5 | Fc1cccc(Nc2cc(-n3cccn3)ncn2)c1 | 95% (inactive) | 72.5% (inactive) | 89.6% (inactive) | -4.63% (inactive) | 94.3 | 89.6 | -7.81% (inactive) | -4.76% (inactive)
6 | O=C(Nc1ccccc1)N(CCCN1CCOCC1)Cc1cc2cc3c(cc2[nH]c1=O)OCCO3 | 96% (inactive) | 82.3% (inactive) | 67.6% (inactive) | 2.71% (inactive) | 64.9 | 67.6 | 2.13% (inactive) | 3.45% (inactive)
7 | C=CCN(CC=C)C(=O)Nc1cc(Cl)ccc1OC | 83% (inactive) | 95.3% (inactive) | 96.9% (inactive) | 0% (inactive) | 96.9 | 96.9 | -8.77% (inactive) | -3.27% (inactive)
8 | CC(=O)c1c(O)cc(C)n(Nc2nc(C)cc(C)n2)c1=O | 91% (inactive) | 84.6% (inactive) | 71.9% (inactive) | -28.5% (inactive) | 100 | 71.9 | -4.05% (inactive) | -0.73% (inactive)
9 | CCn1c(SCC(=O)Nc2cc(NC(C)=O)ccc2OC)nnc1-c1ccccn1 | 93% (inactive) | 89.6% (inactive) | 94.1% (inactive) | 8.36% (inactive) | 85.8 | 94.1 | -1.51% (inactive) | 2.1% (inactive)
10 | Cc1nnc(Nc2ccccn2)c2ccccc12 | 89% (inactive) | 81.1% (inactive) | 87.3% (inactive) | -2.5% (inactive) | 89.8 | 87.3 | 0.27% (inactive) | -4.84% (inactive)
11 | CCCNC(=O)C1CN(S(=O)(=O)c2ccccc2)CCN1S(=O)(=O)c1ccccc1 (centres undefined) | 103% (inactive) | 108% (inactive) | 99.2% (inactive) | 9.82% (inactive) | 89.4 | 99.2 | 4.42% (inactive) | 3.77% (inactive)
12 | CCn1c(SCC(N)=O)nnc1-c1ccc(S(=O)(=O)N2CCN(C)CC2)cc1 | 97% (inactive) | 105% (inactive) | 95.8% (inactive) | 9.21% (inactive) | 86.6 | 95.8 | 2.93% (inactive) | 6.73% (inactive)
13 | COc1ccccc1NC(=O)CSc1nnc(Cn2nnc(-c3ccccc3)n2)n1-c1ccccc1 | 63% (inactive) | 88.7% (inactive) | 87.4% (inactive) | -5.36% (inactive) | 92.8 | 87.4 | -5.75% (inactive) | -1.45% (inactive)
14 | O=C(NCC12CC3CC(C1)CC(CNC(=O)N1CCCC1)(C3)C2)N1CCCC1 | 78% (inactive) | 90.1% (inactive) | 84.8% (inactive) | -4.64% (inactive) | 89.5 | 84.8 | -10.3% (inactive) | 1.77% (inactive)
15 | CCc1cn([C@H]2C[C@H](O)[C@@H](CO)O2)c(=O)[nH]c1=O | 120% (inactive) | 93.2% (inactive) | 85.9% (inactive) | 9.33% (inactive) | 76.6 | 85.9 | -0.26% (inactive) | 7.5% (inactive)
16 | C[C@]12C=CC(=O)C=C1CC[C@@H]1[C@@H]2[C@@H](O)C[C@@]2(C)[C@H]1CC[C@]2(O)C(=O)COC(=O)CCC(=O)O | 112% (inactive) | 80.3% (inactive) | 84.4% (inactive) | 2.96% (inactive) | 81.4 | 84.4 | 1.95% (inactive) | 1.33% (inactive)
17 | CCOC(=O)c1[nH]c2cc(OC)c(OC)cc2c1NC(=O)C(C)N1CCN(Cc2ccccc2)CC1 (centres undefined) | 73% (inactive) | 51.3% (inactive) | 59.2% (inactive) | -6.81% (inactive) | 66.1 | 59.2 | -4.59% (inactive) | -5.09% (inactive)

Row | Compound | viability [1] | viability [2] | viability [3] | differential viability (reversal) ([4]; H69AR cells + 2 uM doxorubicin) | viability [4, 7] [%] | viability [4, 8] [%] | inhibition [5] | inhibition [6]
18 | CN(C)c1ccc(C2C3=C(CCCC3=O)OC3=C2C(=O)CCC3)cc1 | 90% (inactive) | 97% (inactive) | 92.5% (inactive) | 2.78% (inactive) | 89.7 | 92.5 | -5.73% (inactive) | -2.18% (inactive)
19 | COc1cc2c(=O)nc3n(c2cc1OC)C(c1ccccc1)N=C(N)N3 (centres undefined) | 69% (inactive) | 109% (inactive) | 97.1% (inactive) | -2.35% (inactive) | 99.4 | 97.1 | -2.84% (inactive) | 20.2% (inactive)
20 | Cc1ccc(S(=O)(=O)N2CCN(C(=O)N3CCOCC3)C2C)cc1 (centres undefined) | 76% (inactive) | 103% (inactive) | 99% (inactive) | -4.24% (inactive) | 103 | 99 | -8.08% (inactive) | -2.18% (inactive)
21 | CCOc1ccc(S(=O)(=O)Nc2ccc(Cl)cn2)c(C)c1C | 121% (inactive) | 91% (inactive) | 87.6% (inactive) | -2.8% (inactive) | 90.4 | 87.6 | -5.06% (inactive) | 4.43% (inactive)
22 | CN1CCC(=C2c3ccccc3C=Cc3ccccc32)CC1 | 100% (inactive) | 52.6% (inactive) | 82.4% (inactive) | 9.07% (inactive) | 73.4 | 82.4 | -0.65% (inactive) | 1% (inactive)
23 | O=C(c1ccc(S(=O)(=O)N2CCC(c3nc4ccccc4s3)CC2)cc1)N1CCOCC1 | 97% (inactive) | 100% (inactive) | 71.4% (inactive) | -28.7% (inactive) | 100 | 71.4 | -5.34% (inactive) | 3.64% (inactive)
24 | COc1cc(C)c(Br)cc1S(=O)(=O)N1CCOCC1 | 84% (inactive) | 99.6% (inactive) | 100% (inactive) | 14.5% (inactive) | 86 | 100 | -5.48% (inactive) | -0.18% (inactive)
25 | CS(=O)(=O)N(CC(=O)NCc1ccncc1)Cc1ccc(Cl)cc1 | 104% (inactive) | 101% (inactive) | 98.3% (inactive) | 0.52% (inactive) | 97.8 | 98.3 | -8.36% (inactive) | 0.81% (inactive)
26 | Oc1c(I)cc(I)c2cccnc12 | 61% (inactive) | 71.3% (inactive) | 84.6% (inactive) | -6.25% (inactive) | 90.9 | 84.6 | -2.73% (inactive) | 1% (inactive)
27 | CCC(=O)Nc1ccc(NC(=O)c2ccccn2)cn1 | 87% (inactive) | 103% (inactive) | 98.2% (inactive) | 13.6% (inactive) | 84.6 | 98.2 | -5.47% (inactive) | -8% (inactive)
28 | CCOC(=O)N1CCN(C(=O)c2cn(CC)c3cc(N4CCN(C)CC4)c(F)cc3c2=O)CC1 | 100% (inactive) | 101% (inactive) | 104% (inactive) | 1.33% (inactive) | 103 | 104 | -7.26% (inactive) | 7.74% (inactive)
29 | CN(C)C(CNC(=O)Nc1cccc(Cl)c1)c1cccnc1 (centres undefined) | 77% (inactive) | 96.6% (inactive) | 90.6% (inactive) | 8.96% (inactive) | 81.7 | 90.6 | -3.42% (inactive) | 2.18% (inactive)
30 | Cc1nnc(NC(=O)CCC(=O)N2CCC(C)CC2)s1 | 86% (inactive) | 105% (inactive) | 90.8% (inactive) | 1.93% (inactive) | 88.9 | 90.8 | -3.01% (inactive) | 1.64% (inactive)
31 | COc1ccc2c(c1)C1(Nc3ccccc3-c3nc4ccccc4n31)C(=O)N2 (centres undefined) | 88% (inactive) | 57.2% (inactive) | 82.3% (inactive) | -3.61% (inactive) | 85.9 | 82.3 | -8.49% (inactive) | 4.19% (inactive)
32 | CC(=O)Nc1ccccc1O | 111% (inactive) | 102% (inactive) | 96.1% (inactive) | 0.37% (inactive) | 95.7 | 96.1 | -0.13% (inactive) | 4.5% (inactive)
33 | O=C(O)CCNC(=O)c1ccccc1 | 84% (inactive) | 99.1% (inactive) | 98.7% (inactive) | 7.94% (inactive) | 90.7 | 98.7 | 2.47% (inactive) | 1.17% (inactive)
